These results are taken from PubChem BioAssay.

A short description of test [1]: inhibitors of TNFa-induced NFkB p65 translocation, primary screen, imaging, HUVEC, MLSMR starter and 10KST1 sets (AID 438;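 active means inhibition above 20% together with a positive visual image hit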;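 further: compound added about 3h40 before a 20 min TNFalpha stimulation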;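 on inhibition: signal is the nuclear over cytoplasmic p65 intensity ratio per well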). The note with it: HUVEC TNFa-induced p65 nuclear translocation; cell count: measured here: nuclei count (cytotoxicity indicator), at 2.08 µM; inhibition: at 2 µM, stronger effect = higher value, 0% TNFa-plus-vehicle, 100% no-TNFa wells.
A short description of test [2]: inhibitors of E-selectin induction by TNFa, primary screen, imaging, HUVEC, immunofluorescence, MLSMR starter and 10KST1 sets (AID 487;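 active means visually confirmed hit in the image check and inhibition above 20%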;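 on inhibition: signal is fraction of cell area covered by stained E-selectin grains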;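 on nuclei count: 100% = median nuclei count of all wells on the same plate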). The note with it: HUVEC TNFalpha-induced E-selectin immunofluorescence imaging, at 2 µM; inhibition: stronger effect = higher value; nuclei count: measured here: cell number, toxicity.
Test [3] in a line: DUSP6 inhibitors restoring Erk phosphorylation by chemical complementation, primary imaging in DUSP6-transfected HeLa (AID 609;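 active means compounds giving at least 50% inhibition in the cell-based MKP-3 phosphatase rescue imaging test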;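 on inhibition: phospho-Erk level distribution per well compared with pooled transfected vehicle control wells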). The note with it: HeLa MKP-3 transfected, phospho-Erk imaging KS statistic, at 10 µM, cells stimulated with TPA for 15 min.
Test [4] deals with Dual specificity protein phosphatase 6 (Homo sapiens) (UniProt Q16828). The test is described as above. The note with it: HeLa MKP-3 transfected, phospho-Erk imaging KS statistic; at 10 µM; stronger effect = higher value; cells stimulated with TPA for 15 min.
The target in test [5] is Voltage-gated potassium channel subunit beta-2 (Rattus norvegicus) (UniProt P62483). As to the kind of experiment: KvBeta enzyme negative modulators, primary screen, biochemical, NADPH fluorescence (AID 622;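 active means fluorescence slope higher than the sample average by over 3 SD, cut at about -0.22 in these data, passing the limit was not always enough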;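 further: slope of raw intensity against log time taken from 70 to 1610 s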). The note with it: recombinant KvBeta, 4-cyanobenzaldehyde reduction, at 10 µM, stronger effect = higher value.
Test [6] shares this target. The test is described as follows: KvBeta positive modulators, primary screen, biochemical, NADPH fluorescence (AID 623;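 active means NADPH fluorescence slope more negative than the mean of all samples by about 3 SD, 99.7% confidence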;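 further: fluorescence intensity change per second fitted from 20 to 320 s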). The note with it: Recombinant KvBeta, NADPH fluorescence decrease slope, 10 min; at 10 µM; stronger effect = lower value.
Test [7] addresses Muscarinic acetylcholine receptor M4 (Homo sapiens) (UniProt P08173). The test is described as follows: compounds altering M4/GIRK thallium flux, either direction, primary screen, M4 allosteric agonist project, cell-based, HEK293 M4/GIRK, BTC-AM (AID 625;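 active means fluorescence slope after compound addition differing from the mean of all tested samples at 99.7% confidence, mostly higher but some lower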;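 further: thallium influx through GIRK channels coupled to M4 in HEK293 cells with BTC-AM dye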). The note with it: at 10 µM, actives lie on both sides. In outline: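 assay system = HEK293 cells with M4 receptor and GIRK channels | medium = pH 7.3 thallium assay buffer | doses = 10 µM final, single point | timing = cells overnight at 37 °C, BTC-AM loading 1 h, reads 2 min total | signal = BTC-AM fluorescence, 1 Hz kinetic reads | read-out = post-addition slope, 15–24 s, of baseline-normalized fluorescence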

The nature of test [8]: inhibitors of larval lipid processing in zebrafish, primary screen, whole organism, PED6 fluorescence, gall bladder and intestine (AID 686;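 active means a full or partial loss of lipid-probe fluorescence in the fish gall bladder, intestine or both, judged by eye; inactive means no fluorescence loss, or compound toxic to the fish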;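 further: larvae 5 to 7 days old with five fish per well; signal comes from phospholipase A2 cleavage of quenched PED6 carried via bile; overnight exposure to compound and PED6 before scoring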). The note with it: Zebrafish larvae PED6 lipid processing, fluorescence scoring; screened at 20 µM (by protocol). In outline:
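Also added: quenched phospholipase substrate PED6, 100 nM final, ingested by larvae; System: zebrafish larvae, 5-7 d; Quantity: 5 larvae per well; Compound: 20 µM single dose; Schedule: overnight compound and PED6 incubation; Read-out: visual per-well fluorescence inhibition score; Measured by: By-eye fluorescence microscopy; Medium: E3.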

Test [9] is described as follows: inhibitors of Chlamydomonas gravitaxis, primary screen, whole organism, Chlamydomonas reinhardtii, WT vs cilia-less mutant, absorbance, 96-well (AID 463189).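 Further: 0% = wild type cc124 cells in DMSO and 100% = ciliumless bld1 mutant cells.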 The note with it: OD600 absorbance, 2 days, at 10 µM, stronger effect = higher value.
[10] abbreviates: measured here: cell density z-score.
Setting [11] is: measured here: nuclear c-Myc green intensity z-score.
The mark [12] stands for this setting: measured here: nuclear pErk red intensity z-score, stronger effect = higher value.

Calls of active or inactive are those of the source.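 How the source made its calls, unless noted: active means inhibition at or above 50% relative to wild type and mutant plate controls; inactive means inhibition below 50%.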

Voltage-gated potassium channel subunit beta-2 (Rattus norvegicus), sequence (P62483 whole entry, looked up): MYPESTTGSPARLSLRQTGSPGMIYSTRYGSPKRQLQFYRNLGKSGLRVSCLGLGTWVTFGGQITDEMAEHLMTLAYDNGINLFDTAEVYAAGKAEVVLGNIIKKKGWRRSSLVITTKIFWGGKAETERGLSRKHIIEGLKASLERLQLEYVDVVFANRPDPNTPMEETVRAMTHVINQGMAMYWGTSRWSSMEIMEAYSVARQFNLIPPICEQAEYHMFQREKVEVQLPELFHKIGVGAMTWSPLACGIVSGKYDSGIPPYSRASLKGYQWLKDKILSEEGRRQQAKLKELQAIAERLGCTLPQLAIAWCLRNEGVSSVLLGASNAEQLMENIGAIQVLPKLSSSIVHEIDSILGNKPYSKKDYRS
Muscarinic acetylcholine receptor M4 (Homo sapiens), sequence (P08173 whole entry, looked up): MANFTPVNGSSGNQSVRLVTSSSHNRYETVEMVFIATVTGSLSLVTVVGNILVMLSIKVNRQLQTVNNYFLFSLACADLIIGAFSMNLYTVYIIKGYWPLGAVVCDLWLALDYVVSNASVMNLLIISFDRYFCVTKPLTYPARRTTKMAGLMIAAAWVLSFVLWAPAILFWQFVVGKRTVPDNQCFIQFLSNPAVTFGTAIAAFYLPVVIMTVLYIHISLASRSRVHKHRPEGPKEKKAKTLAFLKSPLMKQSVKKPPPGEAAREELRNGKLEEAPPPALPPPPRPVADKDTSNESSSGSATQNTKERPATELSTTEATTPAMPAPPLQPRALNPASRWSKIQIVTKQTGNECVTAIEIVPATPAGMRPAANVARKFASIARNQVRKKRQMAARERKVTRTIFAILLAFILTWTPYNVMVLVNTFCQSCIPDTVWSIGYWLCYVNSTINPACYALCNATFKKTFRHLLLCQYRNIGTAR
Dual specificity protein phosphatase 6 (Homo sapiens), sequence (Q16828 whole entry, looked up): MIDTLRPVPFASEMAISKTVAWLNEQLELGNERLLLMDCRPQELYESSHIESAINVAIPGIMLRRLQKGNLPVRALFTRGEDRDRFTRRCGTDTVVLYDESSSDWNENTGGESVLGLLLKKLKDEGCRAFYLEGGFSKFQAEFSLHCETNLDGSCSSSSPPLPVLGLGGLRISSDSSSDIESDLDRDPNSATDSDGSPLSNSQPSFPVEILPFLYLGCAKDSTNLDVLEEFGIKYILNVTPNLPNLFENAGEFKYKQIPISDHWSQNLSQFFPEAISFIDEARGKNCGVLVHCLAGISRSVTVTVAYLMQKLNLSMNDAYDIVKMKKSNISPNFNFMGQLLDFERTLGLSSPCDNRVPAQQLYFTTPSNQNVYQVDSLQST

On to `Nc1nnnn1/N=C/c1cccs1`, for which, in [1], the cell count worked out at 656. The inhibition in [1] is -4.7% (inactive); in [2], -50.1% (inactive); in test [4], -8.95% (inactive); in [9], 17.8% (inactive). The nuclei count in test [2] came out at 124%. The z-score in [3] (setting [10]) is -0.3; in [3] (setting [11]) it was -1.24; in test [3] (setting [12]), -0.836. The fluorescence slope in [5] was -0.483 (inactive); in test [7] it was 0.00656 (inactive). For the same compound, the NADPH fluorescence slope in test [6] was -6.6e-05 (inactive). Moreover, in test [8], the compound was classed as inactive.

Consider `Cc1cc(O)ccc1-c1cnc2ccccc2n1`, for which the cell count in test [1] came out at 695. The inhibition in [1] is 2% (inactive); in [2], -163% (inactive); in test [4], -6.06% (inactive); in [9], -11.2% (inactive). Further, the nuclei count in test [2] came out at 166%. Besides, the z-score in [3] (setting [10]) is -0.391; in test [3] (setting [11]), 1.61; in test [3] (setting [12]), 0.545. Moreover, the fluorescence slope in test [5] is -0.482 (inactive); in [7], 0.00527 (inactive). Moreover, in test [6], the NADPH fluorescence slope was -6.2e-05 (inactive). For the same compound, the result in test [8] was inactive.

`CCc1nc2n[nH]c(N)c2c2c1CSC(C)(C)C2`: the cell count in test [1] was found to be 644. Moreover, the inhibition is -0.8% (inactive) in test [1], -44.1% (inactive) in test [2], -15% (inactive) in [4] and 12.1% (inactive) in test [9]. The same compound yielded a nuclei count in test [2] of 168%. Moreover, the z-score in test [3] (setting [10]) was -1.43; in [3] (setting [11]) it was 0.647; in test [3] (setting [12]), 2.27. In addition, the fluorescence slope was -0.458 (inactive) in test [5] and 0.00446 (inactive) in test [7]. Moreover, in test [6], the NADPH fluorescence slope was -5.1e-05 (inactive). Further, the compound was classed as inactive in test [8].

As for `Cc1cc(=O)[nH]c(COc2ccccc2)n1`, the cell count in [1] turned out to be 687. For the same compound, the inhibition is -9.9% (inactive) in test [1], -104% (inactive) in [2], 3.49% (inactive) in [4] and -9.35% (inactive) in test [9]. In addition, the nuclei count in test [2] amounted to 162%. Moreover, the values for the z-score in test [3] (setting [10]), in test [3] (setting [11]) and in [3] (setting [12]) were 0.188, 0.603 and 0.438, respectively. Besides, the fluorescence slope in test [5] was -0.432 (inactive); in test [7], 0.00544 (inactive). The NADPH fluorescence slope in test [6] was -2e-05 (inactive). Further, in test [8], the compound was called inactive.

Take `N#Cc1c(N)n(CCOC(=O)c2ccc(Cl)cc2)c2nc3ccccc3nc12`: the cell count in test [1] was 617. The inhibition in test [1] was 22.7% (active); in [2] it was -33.2% (inactive); in [4], -2.47% (inactive); in test [9] it was -2.92% (inactive). Moreover, in [2], the nuclei count turned out to be 95%. Also, the z-score in test [3] (setting [10]) was -0.315; in test [3] (setting [11]) it was -0.666; in test [3] (setting [12]), -0.586. Moreover, the fluorescence slope in test [5] was -0.278 (inactive); in [7] it was 0.00595 (inactive). In addition, in test [6], the NADPH fluorescence slope is -7.1e-06 (inactive). For the same compound, the call in [8] was inactive.

For the compound `Fc1ccc2[nH]c3c(N4CCSCC4)ncnc3c2c1`, in [1], the cell count came out at 664. The inhibition in test [1] was -4.3% (inactive); in test [2] it was 0.7% (inactive); in test [4], -3.95% (inactive); in test [9], 5.41% (inactive). In [2], this compound yielded a nuclei count of 153%. Also, the z-score in test [3] (setting [10]) was -0.905; in test [3] (setting [11]), 0.444; in test [3] (setting [12]) it was 1.27. For the same compound, the fluorescence slope in [5] was -0.418 (inactive); in [7], 0.00396 (inactive). In addition, the NADPH fluorescence slope in test [6] was -2.2e-05 (inactive). Besides, the outcome in test [8] is “inactive; toxic”.

Regarding `COc1ccc(C(=O)OC(C)CN2CCN(C)CC2)cc1OC` (stereo unspecified), the cell count in test [1] is 386. Besides, the inhibition in [1] was 2.6% (inactive); in test [2], -35.7% (inactive); in test [4], -11% (inactive); in test [9] it was 21.4% (inactive). In addition, the nuclei count in test [2] was 154%. Besides, the figures for the z-score in test [3] (setting [10]), in [3] (setting [11]) and in test [3] (setting [12]) were -1.91, 0.605 and 1.37, respectively. For the same compound, the fluorescence slope was -0.446 (inactive) in test [5] and 0.00501 (inactive) in [7]. Besides, the NADPH fluorescence slope in test [6] is -9.4e-05 (inactive). For the same compound, the outcome in [8] was inactive.
